According to ChEMBL document CHEMBL1145112, “Pyrazolo[4,3-e]-1,2,4-triazolo[1,5-c]pyrimidine derivatives as adenosine receptor antagonists. Influence of the N5 substituent on the affinity at the human A 3 and A 2B adenosine receptor subtypes: a molecular modeling investigation” (J Med Chem, 2003):
pIC50, pKi: −log10 of the molar value.

Legend:
Adenosine receptor A2a = Adenosine receptor A2a (Homo sapiens, UniProt P29274); assay: Displacement of [3H]ZM-241385 from human adenosine A2A receptors expressed in HEK293 cells; assay type: cell-based
Adenosine receptor A1 = molecular target: T1, Adenosine receptor A1 (Homo sapiens, UniProt P30542); assay: Displacement of [3H]DPCPX from human Adenosine A1 receptor expressed in CHO cells; assay type: cell-based
T1 sequence (P30542 whole entry): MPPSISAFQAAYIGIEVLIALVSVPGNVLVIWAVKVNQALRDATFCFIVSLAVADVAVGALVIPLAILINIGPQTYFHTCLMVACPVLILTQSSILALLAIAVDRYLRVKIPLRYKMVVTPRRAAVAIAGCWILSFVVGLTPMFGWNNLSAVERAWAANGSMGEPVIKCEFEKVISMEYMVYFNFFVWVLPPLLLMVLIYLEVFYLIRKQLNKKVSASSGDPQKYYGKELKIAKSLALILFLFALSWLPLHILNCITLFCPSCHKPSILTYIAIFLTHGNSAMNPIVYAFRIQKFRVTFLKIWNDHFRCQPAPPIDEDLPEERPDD
Procedure, shortened: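 Membranes from the transfected cells in 50 mM Tris-HCl, pH 7.4, incubated 120 min at 25 °C with 1 nM [3H]-DPCPX (50 μg protein/assay) and at least six to eight test concentrations. Nonspecific binding was set with 10 μM CHA. Bound and free ligand were separated by GF/B filtration, then scintillation counted. n = 3–6, mean ± SEM.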

Adenosine receptor A3 = molecular target: T2, Adenosine receptor A3 (Homo sapiens, UniProt P0DMS8); assay: Displacement of [3H]MRE3008-F20 from human A3 receptors expressed in HEK293 cells; assay type: cell-based
T2 sequence (P0DMS8 whole entry): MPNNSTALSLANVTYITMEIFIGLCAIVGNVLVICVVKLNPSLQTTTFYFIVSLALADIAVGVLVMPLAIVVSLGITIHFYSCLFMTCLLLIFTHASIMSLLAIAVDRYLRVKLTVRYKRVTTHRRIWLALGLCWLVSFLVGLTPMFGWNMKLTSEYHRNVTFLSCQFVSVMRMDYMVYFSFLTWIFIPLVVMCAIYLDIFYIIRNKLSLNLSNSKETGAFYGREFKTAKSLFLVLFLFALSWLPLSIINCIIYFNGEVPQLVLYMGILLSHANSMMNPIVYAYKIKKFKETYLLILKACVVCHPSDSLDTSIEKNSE
Procedure, shortened: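 Duplicate competition tubes: 1 nM [3H]-MRE3008-F20 in 50 mM Tris-HCl, 10 mM MgCl2, pH 7.4, membranes (50 μg protein/assay) and at least six to eight ligand concentrations, incubated 120 min at 4 °C. Nonspecific binding was set with 1 μM unlabeled MRE3008-F20. Bound radioactivity was collected on GF/B filters and counted.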

Adenosine receptor A2b [1] = molecular target: T3, Adenosine receptor A2b (Homo sapiens, UniProt P29275); assay: Displacement of [3H]DPCPX from human adenosine A2B receptor expressed in HEK293 cells; assay type: cell-based
T3 sequence (P29275 whole entry): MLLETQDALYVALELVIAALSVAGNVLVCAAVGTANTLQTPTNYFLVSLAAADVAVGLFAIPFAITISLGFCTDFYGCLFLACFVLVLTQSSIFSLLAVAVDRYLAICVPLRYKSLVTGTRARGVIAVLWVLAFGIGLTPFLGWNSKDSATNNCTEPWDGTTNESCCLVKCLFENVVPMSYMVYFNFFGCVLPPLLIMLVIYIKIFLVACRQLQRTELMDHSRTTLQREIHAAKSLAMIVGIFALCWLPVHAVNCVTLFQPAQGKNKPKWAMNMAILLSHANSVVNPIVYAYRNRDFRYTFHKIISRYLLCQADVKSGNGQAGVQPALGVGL
Procedure, shortened: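 Competition run 60 min at 25 °C in 50 mM Tris-HCl, 10 mM MgCl2, 1 mM EDTA, 0.1 mM […], pH 7.4, with 2 IU/mL adenosine deaminase. Assays held 40 nM [3H]-DPCPX, membranes (20 μg protein/assay) and at least six to eight compound concentrations. Nonspecific binding was set with 100 μM NECA. Filtered on GF/B and counted. n = 3–6, mean ± SEM.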

Adenosine receptor A2b [2] = molecular target: T3, Adenosine receptor A2b; assay: Inhibitory activity against NECA stimulated cAMP accumulation in CHO cells expressing human adenosine A2B receptor; assay type: functional, cell-based
Procedure, shortened: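 Transfected CHO cells (1 × 10^6/assay) in pH 7.4 saline/HEPES/glucose medium with 2 IU/mL adenosine deaminase and Ro 20-1724 (phosphodiesterase inhibitor), preincubated 10 min at 37 °C. Antagonism of 100 nM NECA-stimulated cAMP was measured. Reaction stopped with cold 6% TCA, then ether extraction. cAMP was quantified by competitive binding with [3H]-cAMP and beef adrenal binding protein (150 min, 4 °C), with charcoal separation and scintillation counting.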

[3] = molecular target: Adenosine receptors; A2b & A3 (Homo sapiens) (UniProt P29275+P0DMS8); assay: Relative inhibitory activity against adenosine A3 receptors and A2B receptors; assay type: protein assay
[4] = molecular target: Adenosine receptors; A1 & A2b (Homo sapiens) (UniProt P30542+P29275); assay: Relative inhibitory activity against adenosine A1 and A2B receptors; assay type: protein assay

Chain of Adenosine receptor A2a (P29274 whole entry): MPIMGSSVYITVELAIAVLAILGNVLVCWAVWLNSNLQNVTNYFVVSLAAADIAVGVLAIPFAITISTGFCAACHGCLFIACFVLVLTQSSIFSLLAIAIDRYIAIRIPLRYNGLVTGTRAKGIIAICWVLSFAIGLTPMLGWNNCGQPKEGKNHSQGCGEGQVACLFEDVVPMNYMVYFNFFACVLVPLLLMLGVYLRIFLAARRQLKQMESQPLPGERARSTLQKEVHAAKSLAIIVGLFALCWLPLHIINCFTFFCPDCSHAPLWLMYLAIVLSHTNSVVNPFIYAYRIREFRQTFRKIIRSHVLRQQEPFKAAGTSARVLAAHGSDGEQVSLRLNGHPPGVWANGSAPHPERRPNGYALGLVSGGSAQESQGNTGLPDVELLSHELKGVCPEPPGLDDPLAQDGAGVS

Row | SMILES | pKi (Adenosine receptor A2a) | pKi (Adenosine receptor A1) | pKi (Adenosine receptor A3) | pKi (Adenosine receptor A2b [1]) | pIC50 (Adenosine receptor A2b [2]) | Ratio [3] | Ratio [4]
1 | CC(C)CCn1cc2c(nc(NC(=O)COc3ccccc3)n3nc(-c4ccco4)nc23)n1 | 7.42 | 7.26 | 7.30 | 7.60 | 6.82 | 2 | 2.2
2 | Nc1nc2nn(CCc3ccccc3)cc2c2nc(-c3ccco3)nn12 |  |  |  |  |  |  | 0.2
3 | O=C(COc1ccccc1)Nc1nc2nn(CCCc3ccccc3)cc2c2nc(-c3ccco3)nn12 | 7.35 | 7.30 | 7.40 | 7.60 | 6.85 | 1.6 | 2
4 | Cn1cc2c(nc(NC(=O)Cc3ccccc3)n3nc(-c4ccco4)nc23)n1 |  |  |  |  |  | 0.05 | 4.2
5 | CC(C)CCn1cc2c(nc(NC(=O)Cc3ccccc3)n3nc(-c4ccco4)nc23)n1 | 7.24 | 6.70 |  | 7.51 | 6.72 | 2.6 | 6.4
6 | CC(C)CCn1cc2c(nc(NC(=O)Cc3cccc4ccccc34)n3nc(-c4ccco4)nc23)n1 | 7.38 | 6.85 | 6.67 | 7.55 | 6.77 | 7.7 | 5.07
7 | O=C(Cc1cccc2ccccc12)Nc1nc2nn(CCCc3ccccc3)cc2c2nc(-c3ccco3)nn12 | 6.10 | 5.96 | 6.52 | 7.70 | 6.96 | 15 | 55
8 | Cn1cc2c(nc(NC(=O)Nc3ccccc3)n3nc(-c4ccco4)nc23)n1 |  |  |  |  |  | 0.0007 | 2.67

Other lines, results leading:

Row | pKi (Adenosine receptor A2a) | pKi (Adenosine receptor A1) | pKi (Adenosine receptor A3) | pKi (Adenosine receptor A2b [1]) | pIC50 (Adenosine receptor A2b [2]) | Ratio [3] | Ratio [4] | SMILES
9 | 7.26 | 7.05 | 6.92 | 7.52 | 6.74 | 4 | 3 | O=C(Cc1cccc2ccccc12)Nc1nc2nn(CCc3ccccc3)cc2c2nc(-c3ccco3)nn12
10 | 7.40 | 7.70 | 6.52 | 7.66 | 6.89 | 13.6 | 0.9 | O=C(COc1ccccc1)Nc1nc2nn(CCc3ccccc3)cc2c2nc(-c3ccco3)nn12
11 | 7.22 | 7.12 |  | 7.40 | 6.60 | 3 | 1.9 | O=C(Cc1ccccc1)Nc1nc2nn(CCCc3ccccc3)cc2c2nc(-c3ccco3)nn12
12 | 7.22 | 6.92 | 7.35 | 7.46 | 6.68 | 1.3 | 3.4 | O=C(Cc1ccccc1)Nc1nc2nn(CCc3ccccc3)cc2c2nc(-c3ccco3)nn12
